High-throughput results (PubChem)
Lmaj promast – inhibitors of Leishmania major promastigote growth; hit rate 9% among 200,000; Leishmania major promastigotes, resazurin fluorescence viability; inhibition, % at 10 µM; in the data active means inhibition above about 50%;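 further: promastigotes grown with compound for 44 hours at 28 °C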
PTEN del growth – suppresses growth of cells with PTEN deletion. HCT116 PTEN-null viability, CellTiter-Glo, 60 h; active compounds read low. viability, % at 10 µM. hit rate 1.2% among 140,000;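 active means viability at or below a set limit, 4 SD under the median of all tested compounds, cut at about 3.7% in these data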;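 further: PTEN knockout HCT116 line with beta catenin targeted HCT116 as companion control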
HCT116 bCat-KO – beta-catenin-lacking colon tumor cell growth suppression; hit rate 1.5% among 140,000; HCT116 beta-catenin knockout viability, CellTiter-Glo, 60 h; active compounds read low; viability, % at 10 µM; AID 818;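 active means viability at or under a set limit, the compound median less 4 SD, cut at about 6% in these data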
TNAP inh noacc – TNAP (human) inhibition, acceptor-free conditions. P05186. purified TNAP, CDP-star luminescence, 30 min. inhibition, % at 20 µM. hit rate 0.26% among 200,000;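 active means tissue-nonspecific alkaline phosphatase inhibition above about 50% at 20 µM in the single-dose screen, limit read from the data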
Target sequence (P05186 whole entry, looked up): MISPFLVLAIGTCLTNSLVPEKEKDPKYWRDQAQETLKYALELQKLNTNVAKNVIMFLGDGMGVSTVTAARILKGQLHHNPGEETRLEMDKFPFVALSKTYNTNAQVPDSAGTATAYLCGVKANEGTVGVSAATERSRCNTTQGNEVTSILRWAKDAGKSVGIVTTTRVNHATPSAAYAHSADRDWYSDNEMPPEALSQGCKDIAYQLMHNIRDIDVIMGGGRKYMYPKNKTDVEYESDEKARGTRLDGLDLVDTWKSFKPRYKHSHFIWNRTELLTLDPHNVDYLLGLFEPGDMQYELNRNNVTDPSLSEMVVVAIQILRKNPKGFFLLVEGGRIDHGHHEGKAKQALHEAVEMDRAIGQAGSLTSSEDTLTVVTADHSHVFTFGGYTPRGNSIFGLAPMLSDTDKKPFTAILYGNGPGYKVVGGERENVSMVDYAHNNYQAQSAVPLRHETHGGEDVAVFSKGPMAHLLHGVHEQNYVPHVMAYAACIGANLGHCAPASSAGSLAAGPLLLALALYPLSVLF
TNAP inh hiacc – blocks human TNAP under high phosphate acceptor concentration | purified TNAP, CDP-star luminescence, 1 M DEA | inhibition, % at 20 µM | hit rate 0.03% among 200,000 | AID 1135;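 active means over 50% inhibition of tissue-nonspecific alkaline phosphatase at 20 µM in the single-dose screen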
TNAP act hi DEA – increases human TNAP activity under high phosphate acceptor concentration | P05186 | purified TNAP, CDP-star luminescence, 1 M DEA, 30 min; active compounds read high; 0 = EDTA background, 1 = DMSO-only activity | activation factor at 20 µM | 200,000 tested, under 10 active | AID 1136;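 active means activation factor at least 2 at 20 µM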
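Assay system: human TNAP; Input: enzyme diluted 1/800 final; Reagent: CDP-star luminogenic substrate at 100 µM final; Timing: 30 min, room temperature; Signal: luminescence; Evaluation: TNAP activation factor scaled between EDTA and DMSO control wells.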
Each line names hits and unclear results; the compound was inactive in the other large screens; ! = not active in a repeat. An excerpt weighted towards active compounds, which were near 9.6% of everything screened.

CC(=O)Nc1ccc(NC(=O)COC(=O)CCc2nc3ccccc3s2)cc1	none (no result: PTEN del growth, HCT116 bCat-KO)
O=C(OCC(=O)c1ccccc1Cl)c1cnccn1	none
Cc1cccc(NC(=O)COC(=O)Cc2cccc(C(F)(F)F)c2)c1C	none
Cc1ccc(NC(=O)C(=O)N2CCCC2)cc1Cl	none
Cn1ncc([N+](=O)[O-])c1C(=O)Nc1ccn(Cc2ccccc2F)n1	none
Cc1c(NC(=O)c2ccccc2N(C)S(=O)(=O)c2ccccc2)c(=O)n(-c2ccccc2)n1C	none
Cn1c(CNC(=O)c2ccccc2)nnc1SCC(=O)Nc1nccs1	none (no result: PTEN del growth, HCT116 bCat-KO)
Cc1cccc2sc(NC(=O)C3CCN(S(=O)(=O)c4cc([N+](=O)[O-])ccc4Cl)CC3)nc12	Lmaj promast 90
COCCCNCC(O)C(F)(F)F (centres undefined)	none (no result: PTEN del growth, HCT116 bCat-KO)
CC1CC(C)CN(C(=O)c2cc3cc(Br)cc(Br)c3o2)C1 (centres undefined)	Lmaj promast 90 (no result: PTEN del growth, HCT116 bCat-KO)
CCc1ccc(Nc2nnc(SC3CCOC3=O)s2)cc1 (centres undefined)	none
CN(C)CCCOC(=O)c1sc2ccccc2c1Cl	Lmaj promast 59 (no result: PTEN del growth, HCT116 bCat-KO)
COc1cccc(NC(=O)Cn2c(=O)n(-c3ccccc3)c(=O)c3sccc32)c1	none (no result: PTEN del growth, HCT116 bCat-KO)
CN(C)CCCN(C(=O)COc1ccccc1)c1nc2ccc(Cl)cc2s1	none (no result: PTEN del growth, HCT116 bCat-KO)
CCOC(=O)c1c(C)nc2sc3c(=O)n(-c4ccc(C(C)=O)cc4)nnc3c2c1-c1ccc(Cl)cc1	Lmaj promast 54
COc1ccc(/C=N/NC(=O)c2ccc3c(c2)OCCO3)cc1[N+](=O)[O-]	none
Cc1ccc(N/N=C/c2c(C)c(C#N)c(=O)n(C)c2O)cc1C	Lmaj promast 80 (no result: PTEN del growth, HCT116 bCat-KO)
CCCC(=O)Nc1ccc(C(=O)NNC(=S)NC(=O)c2ccc(Br)o2)cc1	none (no result: PTEN del growth, HCT116 bCat-KO)
C/C(=N\NC(=O)CCc1c[nH]c2ccccc12)c1ccc([N+](=O)[O-])cc1	Lmaj promast 61
O=C1NN=C(CSc2n[nH]c(=S)s2)CS1	none (no result: PTEN del growth, HCT116 bCat-KO)
COc1ccc(OC)c(/C=N/NC(=O)c2cc3c(OC)c(OC)ccc3[nH]2)c1	Lmaj promast 72
CC(C)c1nnc(N2C(=O)C(O)=C(C(=O)c3cccs3)C2c2ccccc2)s1 (centres undefined)	none (no result: PTEN del growth, HCT116 bCat-KO)
CCC(C)/C(C)=N/NC(=O)c1ccc(CSc2nc3ccccc3s2)cc1 (centres undefined)	none
CN(C(N)=S)c1ccccc1	none
Cc1ccc(S(=O)(=O)c2c(C)cc(C)nc2N2CCCC2)cc1	none (no result: PTEN del growth, HCT116 bCat-KO)
COc1ccc(NC(=O)CCN2CCN(S(=O)(=O)c3cc(Cl)ccc3Cl)CC2)cc1	Lmaj promast 95.7
O=C(NNC(=O)C(O)(c1ccccc1)c1ccccc1)C1CC1	none (no result: PTEN del growth, HCT116 bCat-KO)
O=C(N=Nc1c(O)[nH]c2ccccc12)c1cccc(S(=O)(=O)N2CCCCC2)c1	Lmaj promast 61.0
Cc1cc(-c2cccc([N+](=O)[O-])c2)nc2ccccc12	none
COC(=O)c1cc(=O)n(-c2ccc(F)cc2)c(=Nc2ccc(F)cc2)s1	Lmaj promast 92
COc1ccccc1OCC(O)Cn1c(=N)n(CCN2CCCCC2)c2ccccc21 (centres undefined)	Lmaj promast 65
Cc1ccccc1OCC(O)Cn1c(=N)n(CCN2CCOCC2)c2ccccc21 (centres undefined)	Lmaj promast 51!
Cc1nonc1OCCn1c([N+](=O)[O-])cnc1C	none (no result: PTEN del growth, HCT116 bCat-KO)
Cc1ccc(NC2=C/C(=N\S(=O)(=O)c3cccs3)c3ccccc3C2=O)c(C)c1	Lmaj promast 101, PTEN del growth 1.3, HCT116 bCat-KO 1.5
COc1ccc(/C=N/Nc2c(Cl)cc(Cl)cc2Cl)cc1CN1CCOCC1	none
CCOC(=O)c1c(NC(=O)c2cc(-c3ccc(Cl)s3)nc3ccccc23)sc(C(N)=O)c1C	PTEN del growth 1.2, HCT116 bCat-KO 3.6
CC1(C)CC(=O)C2=C(C1)Oc1nc3ccccc3cc1C2C(C#N)C#N (centres undefined)	Lmaj promast 100
O=[N+]([O-])c1ccc(Oc2ccc(S(=O)(=O)Nc3ccccc3)cc2)cc1	Lmaj promast 66
Cc1coc(=N)n1CC(=O)c1ccc(Cl)cc1	none (no result: PTEN del growth, HCT116 bCat-KO)
COc1cc(CNCc2ccccn2)ccc1OCc1ccc(Cl)c(Cl)c1	Lmaj promast 100 (no result: PTEN del growth, HCT116 bCat-KO)
CN(C(=O)Nc1ccc(Cl)cc1Cl)C1CCCC1	none (no result: PTEN del growth, HCT116 bCat-KO)
Cc1ccc(C2CC(c3ccc(NS(C)(=O)=O)cc3)=NN2C(=O)c2ccco2)cc1 (centres undefined)	none
Cc1ccc(NC(=O)CCC(=O)N/N=C/c2cc([N+](=O)[O-])ccc2O)cc1	none
O=C(c1ccc(N2CCCCC2)c([N+](=O)[O-])c1)N1CCOCC1	none
C=CCOc1c(Br)cc(CNc2ccc(NC(=O)CCC)cc2)cc1OCC	Lmaj promast 87
Cc1ccc(NC(=S)NCc2ccccn2)cc1	Lmaj promast 50
O=c1c2ccccc2nc(/C=C/c2cccc([N+](=O)[O-])c2)n1CCCO	none (no result: PTEN del growth, HCT116 bCat-KO, TNAP inh noacc, TNAP inh hiacc, TNAP act hi DEA)
C=CCN(CC=C)CC(O)CN(c1cc([N+](=O)[O-])ccc1OC)S(=O)(=O)c1ccccc1 (centres undefined)	Lmaj promast 64
O=C(c1ccc(Cl)c(S(=O)(=O)N2CCCC2)c1)N1CCN(c2ccccc2F)CC1	none (no result: PTEN del growth, HCT116 bCat-KO)
CC1CCC(NC(=O)c2ccc(NC(=O)c3ccc(=O)[nH]c3)cc2)CC1 (centres undefined)	none
COc1ccccc1NC(=O)C(C)N1CCN(C/C=C/c2ccccc2)CC1 (centres undefined)	Lmaj promast 84
CC(C)c1ccccc1NC(=O)COC(=O)c1ccc(Cl)c(S(=O)(=O)N2CCCCCC2)c1	Lmaj promast 60
Clc1ccc(-n2ncc3c(N4CCCCCC4)ncnc32)cc1	none
CC(c1cccnc1)N(C(=O)Nc1ccccc1)C1CCCCC1 (centres undefined)	Lmaj promast 78
Cc1sc2ncn(CC(=O)N3CCCCC3)c(=O)c2c1C	none (no result: PTEN del growth, HCT116 bCat-KO)
O=C1CCC(=O)N1c1ccc(NCc2ccccc2Cl)c([N+](=O)[O-])c1	Lmaj promast 67
CC1(C)CC2CC(C)(CN2C(=O)c2ccc([N+](=O)[O-])cc2[N+](=O)[O-])C1 (centres undefined)	Lmaj promast 52 (no result: PTEN del growth, HCT116 bCat-KO)
O=C(N/N=C1\CCc2ccccc21)c1ccccc1O	none
CCOc1cccc(/C=N/Nc2ccc(S(=O)(=O)N(CC)CC)cn2)c1O	Lmaj promast 82, PTEN del growth 2.8, HCT116 bCat-KO 3.8
